Screens: PubChem, several laboratories
The sample as a whole holds a higher share of hits than the screen did.
ABCB6 inh MLPCN: inhibitors of human ABC transporter ABCB6. Q9NP58. K562-ABCB6 porphyrin accumulation, flow cytometry, 1 h; hits give low values. fluorescence ratio to DMSO, % at 10 µM. hit rate 0.19% among 360,000. AID 602162;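 active = fluorescence ratio to DMSO below 75%, the collection mean minus 3 SD; inconclusive = too few cells collected in the well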;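 also: signal is porphyrin accumulated inside mitochondria; lower ratio means ABCB6 inhibition with less porphyrin fluorescence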
Target sequence (Q9NP58 whole entry, looked up): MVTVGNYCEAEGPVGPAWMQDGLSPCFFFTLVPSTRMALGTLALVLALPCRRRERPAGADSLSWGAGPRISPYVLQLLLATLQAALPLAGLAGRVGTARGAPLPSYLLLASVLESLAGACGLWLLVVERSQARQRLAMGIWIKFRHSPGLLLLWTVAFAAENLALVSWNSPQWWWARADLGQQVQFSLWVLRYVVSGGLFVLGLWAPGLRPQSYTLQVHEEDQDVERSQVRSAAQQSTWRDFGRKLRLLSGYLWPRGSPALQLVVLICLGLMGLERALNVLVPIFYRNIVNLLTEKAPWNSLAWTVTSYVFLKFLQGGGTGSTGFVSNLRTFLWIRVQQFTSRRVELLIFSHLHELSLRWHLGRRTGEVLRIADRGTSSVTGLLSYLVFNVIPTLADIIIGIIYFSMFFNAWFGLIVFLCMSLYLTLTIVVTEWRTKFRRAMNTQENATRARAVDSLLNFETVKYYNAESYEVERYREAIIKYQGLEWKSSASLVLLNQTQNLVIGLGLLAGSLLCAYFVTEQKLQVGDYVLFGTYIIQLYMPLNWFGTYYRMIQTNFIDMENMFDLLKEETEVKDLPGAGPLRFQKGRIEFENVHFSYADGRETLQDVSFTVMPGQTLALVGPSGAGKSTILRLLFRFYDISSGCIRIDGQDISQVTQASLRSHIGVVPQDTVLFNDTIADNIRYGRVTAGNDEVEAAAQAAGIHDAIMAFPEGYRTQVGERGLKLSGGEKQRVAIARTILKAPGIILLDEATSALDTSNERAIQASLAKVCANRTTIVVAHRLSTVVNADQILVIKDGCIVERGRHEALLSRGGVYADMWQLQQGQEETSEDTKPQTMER
XiGFP reactiv: activators of X-chromosome reactivation in mouse fibroblasts | XiGFP mouse fibroblasts, % GFP-positive cells imaging, 3 d; cells co-treated with 5-aza-dC sensitizer; scaled so ellipticine positive control = 100% | activation, % at 7.58 µM | hit rate 0.055% among 360,000;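 active = mean normalized replicate activation at least 10% and every replicate at or above 10%; inconclusive = only one of the two criteria met; inactive = mean below 10% and not all replicates reach 10%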
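Schedule: 3 d treatment, 15 min room-temperature fixation; system: 68-5-11 XiGFP fibroblast line; buffer or medium: DMEM plus 5-aza-dC sensitizer; control set: ellipticine 6 µM positive control; compound: one concentration, pinned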
Myeloid diff MLP: myeloid differentiation induction; calls only at 10 µM; ER-HoxA9 myeloid progenitors, lysozyme-GFP differentiation, flow cytometry; AID 624256; hit rate 1% among 360,000;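 active = normalized GFP-positive differentiation at or above the plate's own cutoff, the solvent-only control mean plus 3 SD; inconclusive = no clear call, values can overlap the other calls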;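 also: cells exposed to compound for four days before flow analysis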
Myeloid diff: promotes myeloid progenitor differentiation | calls only | AID 651706 | hit rate 2% among 2,300 | shares compounds with Myeloid diff MLP | ER-HoxA9 myeloid progenitors, GFP/Mac1 double-positive flow;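 active = share of green or green-and-red cells above 9 and 9% in run 1 or 4 and 3% in run 2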
GFP autofluor: flagged as fluorescent in myeloid differentiation counter-screen; fluorescence response, % (no concentration beside the values); shares compounds with Myeloid diff MLP; ER-HoxA9 myeloid progenitors, no estrogen, GFP autofluorescence flow cytometry; vehicle wells 0%, positive control 100%; hit rate 7.4% among 2,300;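 active = over 5% cells positive for green fluorescent reporter, or over 2% positive for both it and APC stain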
Of the large screens only hits and unclear results are named; the others gave an inactive call (follow-up assays come after a bar, where shown).

COc1ccc2c3c([nH]c2c1)[C@@H](CO)N(Cc1nccs1)CC31CN(Cc2ccncc2)C1	none (no result: ABCB6 inh MLPCN, Myeloid diff MLP)
c1ccc(COCCCn2cc(-c3ccccc3)nn2)cc1	Myeloid diff MLP active | Myeloid diff inactive | GFP autofluor inactive
Cc1ccc(NC(=O)Cn2cc(C=O)c3ccccc32)cc1	none
O=C(O)CSc1nnc(Cn2c(=O)sc3ccccc32)n1-c1cccc(Cl)c1	none (no result: XiGFP reactiv)
Cc1nnc(NC(=O)CS(=O)(=O)Cc2ccccc2)s1	none
Cc1c(NC(=O)C2CCCN2S(=O)(=O)c2cccc3nsnc23)cccc1C(=O)O (stereo not given)	Myeloid diff MLP active | Myeloid diff inactive | GFP autofluor inactive
Cc1ccc(NC(=O)c2ccc(NCCCN3CCC(C)CC3)c([N+](=O)[O-])c2)cc1F	none | Myeloid diff inactive | GFP autofluor inactive
O=C(N/N=C/c1ccc([N+](=O)[O-])o1)c1ccc2c(c1)OCO2	none | Myeloid diff inactive | GFP autofluor inactive
CSc1ncc(Cl)c(C(=O)Nc2cccc3ccccc23)n1	none
C[C@H](O)C#Cc1cnc2c(c1)C(=O)N([C@H](C)CO)C[C@H](C)[C@H](CN(C)C(=O)CN1CCOCC1)O2	none (no result: ABCB6 inh MLPCN, Myeloid diff MLP)
O=C(O)C[C@H]1C[C@H]2c3cc(NC(=O)C4CCC4)ccc3O[C@H]2[C@H](CO)O1	none (no result: ABCB6 inh MLPCN, Myeloid diff MLP)
Cc1noc(C)c1NC(=O)Nc1ccc2c(c1)C(=O)N([C@H](C)CO)C[C@H](C)[C@@H](CN(C)C(=O)Nc1ccccc1)OCCCC[C@@H](C)O2	none (no result: ABCB6 inh MLPCN, Myeloid diff MLP)
CCOC(=O)c1cnc2ccc(C(=O)OC)cc2c1Nc1ccc2c(c1)OCCO2	none (no result: XiGFP reactiv, Myeloid diff MLP) | Myeloid diff inactive | GFP autofluor inactive
O=C(O)c1cccc(S(=O)(=O)NCC2COc3ccccc3O2)c1 (stereo not given)	none | Myeloid diff inactive | GFP autofluor inactive
CCC(=O)N1[C@H](CO)[C@H](c2ccccc2)C12CN(C(=O)c1cnccn1)C2	none (no result: ABCB6 inh MLPCN, Myeloid diff MLP)
CO[C@H]1CC[C@H]2CCN(C)C(=O)[C@H](C)CN(C)C(=O)c3cccc(C#N)c3OC[C@H]1O2	none (no result: ABCB6 inh MLPCN, Myeloid diff MLP)
COc1nc(C)ccc1-c1noc(-c2ccccn2)n1	none (no result: XiGFP reactiv) | Myeloid diff inactive | GFP autofluor inactive
FC(F)(F)c1ccc(-n2ccnc2)nc1	Myeloid diff MLP active (no result: XiGFP reactiv) | Myeloid diff inactive | GFP autofluor inactive
CCS(=O)(=O)Nc1ccc(-c2cc(-c3ccccc3)c3cc(C)ccc3n2)cc1	none | Myeloid diff inactive | GFP autofluor inactive
CCOc1ncccc1C(=O)NCc1ccccc1F	none
COc1ccc(NC(=O)CN2CCCCC2)cc1S(=O)(=O)N1CCCCC1	none
COc1cc(/C=N\Nc2ccc([N+](=O)[O-])cc2)ccc1OCC(=O)Nc1ccc(C)c(C)c1	none (no result: XiGFP reactiv) | Myeloid diff inactive | GFP autofluor inactive
CS(=O)(=O)Nc1ccccc1-c1ccc2nccn2c1	none
Cc1[nH]c2ccccc2c1C(=O)COC(=O)c1ccc([N+](=O)[O-])s1	none | Myeloid diff inactive | GFP autofluor inactive
CC1CCc2nc(N)c(C#N)c(-c3cccnc3)c2C1 (stereo not given)	none
O=C(C1CCC1)N1CC2(C1)[C@H](c1ccccc1)[C@@H](CO)N2Cc1ccc(Cl)cc1	none (no result: ABCB6 inh MLPCN, Myeloid diff MLP)
O=C(Nc1ccc(F)cc1)N[C@@H]1CC[C@@H](CCNC(=O)c2cc(Cl)cc(Cl)c2)O[C@@H]1CO	none (no result: ABCB6 inh MLPCN, Myeloid diff MLP)
COCC#Cc1ccc([C@H]2[C@H]3CN(C(=O)C4CCOCC4)CC(=O)N3[C@H]2CO)cc1	none (no result: ABCB6 inh MLPCN, Myeloid diff MLP)
COc1cc(NC(=O)c2cc(S(=O)(=O)N3CCCCC3)ccc2N2CCOCC2)cc(OC)c1	Myeloid diff MLP active | Myeloid diff inactive | GFP autofluor inactive
COc1ccc(Cn2c(=N)c(C(=O)NCC3CCCO3)cc3c(=O)n4ccccc4nc32)cc1 (stereo not given)	none (no result: XiGFP reactiv) | Myeloid diff inactive | GFP autofluor inactive
COc1ccc2c3c(n(C)c2c1)[C@H](CO)N(C(C)=O)CC31CN(Cc2cccnc2)C1	none (no result: ABCB6 inh MLPCN, Myeloid diff MLP)
CC(C)(C)NCC(O)Cn1cc(C=O)c2ccccc21 (stereo not given)	none | Myeloid diff inactive | GFP autofluor inactive
C=CCN1C(=O)C2(NNc3ccccc3O2)c2ccccc21 (stereo not given)	none (no result: XiGFP reactiv) | Myeloid diff inactive | GFP autofluor 94.9
O=C(C[C@H]1CC[C@@H](NS(=O)(=O)c2ccccc2)[C@H](CO)O1)NCc1ccncn1	none (no result: ABCB6 inh MLPCN, Myeloid diff MLP)
